Source: PubChem BioAssay
MPTP block = blocks calcium-induced mitochondrial swelling. isolated mouse mitochondria, Ca2+ swelling absorbance, 30 min. 1.4% of 360,000 active. inhibition, % at 10 µM;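 active means inhibition of 50% or more, scaled per plate between neutral and stimulator controls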
aDG glyco act = increases alpha dystroglycan glycosylation | Pro5-aDG cells, alpha-DG glycosylation AlphaScreen (IIH6); 0% Pro5, 100% B10-LARGE cell signal | activation, % at 10 µM | 0.22% of 360,000 active;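 active means activation of at least 8% versus controls, or a plate z-score of at least 8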;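 further: Pro5 are CHO cells carrying HIG-tagged alpha-DG that lacks glycosylation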
NR3A LBD binder = modulates the human NR3A ligand-binding domain | NR3A LBD differential scanning fluorimetry, Tm shift; 0% = protein alone, 100% = glycine-bound protein | 2.5% of 340,000 active | AID 1259313 | Tm shift relative to glycine control, % at 25 µM;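 active means melting temperature shift of at least 10% of the positive control shift, at one fixed dose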
CHOP inh = CHOP inhibition in unfolded protein response; 3.8% of 220,000 active; AID 2732; CHO-K1 CHOP-promoter luciferase, tunicamycin-induced, 15-18 h; inhibition, % at 10 µM;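 active means compounds that reduced the stress-induced luciferase reporter signal by more than about 70% of percent inhibition, limit read from the data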
XBP1 UPR activ = adaptive UPR (XBP1) activation. CHO-XBP1 luciferase reporter, IRE1-XBP1 UPR activation, luminescence; percent of tunicamycin response, DMSO as zero. activation, % at 20 µM. 0.33% of 330,000 active. AID 463104;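 active means versus positive control, 20 µM dose yields 30% or more activation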
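Material: CHO cell line with stable XBP1 luciferase reporter; schedule: 16-18 h cell attachment at 37 °C, then 6 h compound exposure; signal: glow luminescence from Steady-Glo reagent; medium: serum-containing F12 medium, 10% FBS; benchmarks: tunicamycin 10 µg/mL and vehicle-only wells; read-out: percent activation relative to tunicamycin reference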
CHOP UPR activ = apoptotic UPR (CHOP) activation. CHO-CHOP luciferase reporter, luminescence; percent of tunicamycin response over DMSO baseline. activation, % at 10 µM. 0.34% of 330,000 active. AID 449763;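 active means at 10 µM dose, activation of 40% or more, normalized to positive control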
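Assay system: CHO-CHOP cells, stable luciferase reporter of PERK-eIF2a-CHOP signalling / Buffer or medium: F12 plus 10% serum / Compound dosing: one dose, 10 µM in 0.5% DMSO / Times: 6 h compound treatment, 37 °C / Technique: luciferase luminescence / Read-out: % reporter activation, DMSO baseline versus tunicamycin full activation / Benchmarks: tunicamycin and DMSO controls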
Each line names hits and unclear results; the compound was inactive in the other large screens. This is a sample that favours compounds with a hit; in the whole collection about 5.6% have one here.

O=c1oc2ccc3ccccc3c2cc1-c1nnc(-c2ccccc2)o1	none
CC(NC(=O)C(=O)NCCC1=CCCCC1)c1ccccc1 (stereo not given)	CHOP inh 95.2
O=S(=O)(c1ccc(Br)c2ccccc12)N1CCCC1	none (no result: CHOP inh)
O=C(NCCCN1CCOCC1)c1ccc2c(c1)N(Cc1ccccc1F)C(=O)c1ccccc1S2=O (stereo not given)	none (no result: CHOP inh)
COCc1nc(-c2ccc(-c3ccc(OC)cc3)nc2OC)no1	NR3A LBD binder 31
CC(=C/c1ccco1)/C=N/NC(=O)CSc1nnc(SCc2ccc(C)cc2)s1	CHOP inh 80
Cc1c(CCC(=O)O)c(=O)n2c([nH]c3ccccc32)c1C#N	none
O=C(Cc1cccs1)N1CCN(c2ccc([N+](=O)[O-])cc2)CC1	none
CCC(=O)Nc1cc2nn(-c3ccc(C)cc3)nc2cc1C	CHOP inh 91.4
O=[N+]([O-])c1cccc(/C=N/Nc2nnc(-c3ccccc3)c(-c3ccccc3)n2)c1	none
COc1ccc(C(=O)CN2C(=O)c3ccccc3S2(=O)=O)cc1	none
CCOc1ccc(NC(=O)CCC(=O)NNC(=O)Nc2ccc(Cl)cc2)cc1	NR3A LBD binder 12
Cc1cc(Cl)ccc1OC(C)C(=O)Nc1ccc(C(=O)Nc2ccccc2C(=O)O)cc1 (stereo not given)	NR3A LBD binder 14.6 (no result: CHOP inh)
COc1ccc(S(=O)(=O)N2CCCC2CNC(=O)C(=O)NCc2ccccn2)cc1 (stereo not given)	none (no result: CHOP inh)
O=C(CC1SC(=Nc2ccccc2)N(CCc2c[nH]c3ccccc23)C1=O)Nc1ccccc1F (stereo not given)	NR3A LBD binder 21
CC(C)(C)OC(=O)N1CCC(c2cc(=O)n3[nH]cc(C(=O)Nc4ccc(F)c(Cl)c4)c3n2)CC1	none
O=C(CSc1nnc(-c2ccccn2)o1)Nc1ccccc1	none
O=C1OC(c2ccc(Cl)cc2)=N/C1=C\C=C\c1ccco1	none
COCCN(C(=O)Cc1cccs1)C(C(=O)NCc1ccc(OC)cc1)c1ccc(C(C)C)cc1 (stereo not given)	CHOP inh 93.9
COc1ccccc1CNC(=O)c1ccccc1NC(=O)C1=C(C)OCCS1	none (no result: CHOP inh)
O=[N+]([O-])c1ccccc1/C=N/Nc1nc(N2CCCC2)nc(N2CCCC2)n1	CHOP inh 75
O=C(CC(c1ccccc1)c1ccccc1)Nc1ccc(Cl)cn1	CHOP inh 78
CSc1ccccc1NC(=O)CN(C)C(=O)C1CC(=O)N(C(C)c2ccccc2)C1 (stereo not given)	none (no result: CHOP inh)
Cc1cc(C)cc(NCc2cc(=O)oc3cc(-c4ccccc4)c(O)cc23)c1	CHOP inh 103.1
CC(C)c1ccc(NC2=CC(=O)CC(C)(C)C2)cc1	none (no result: CHOP inh)
CN[C@H]1C[C@H]2c3[nH]c4ccc(-c5cccc(C)c5)cc4c3CCN2C[C@H]1[C@H](C)O	none (no result: NR3A LBD binder, CHOP inh, XBP1 UPR activ, CHOP UPR activ)
COCCCNC(=O)CC1C[C@H](C(=O)N2CCOCC2)[C@@]2(C)c3[nH]c4ccc(OC)cc4c3CCN2C1=O (stereo not given in full)	none (no result: CHOP inh)
CCCN1CCc2c(sc3nc(SCC)n(-c4ccc(OC)cc4)c(=O)c23)C1	none (no result: CHOP inh)
COCCN(C(=O)COC(=O)CCOc1ccccc1C)c1c(N)n(Cc2ccccc2)c(=O)[nH]c1=O	none (no result: CHOP inh)
CCOC(=O)c1cnc(SC)nc1Oc1cccc(NC(=O)c2cccc(Cl)c2Cl)c1	none
COCCn1nnnc1C(c1ccc(OC)cc1)N1CCN(C(=O)c2ccco2)CC1 (stereo not given)	none (no result: CHOP inh)
O=S1(=O)CC(N2CCN(CCO)CC2)CN1Cc1cn(Cc2cccc(C(F)(F)F)c2)nn1 (stereo not given)	none (no result: NR3A LBD binder, CHOP inh, XBP1 UPR activ, CHOP UPR activ)
Cc1ccc2nc(NC(=O)c3ccc(S(=O)(=O)N4CCCc5ccccc54)cc3)sc2c1	CHOP inh 76
CCOc1ccc(OCc2ccc(C(=O)NN=Cc3ccc[nH]3)cc2)cc1	NR3A LBD binder 19 (no result: CHOP inh)
O=C(Nc1cccc(F)c1)C1CCN(C(=O)c2ccc(Cl)cc2)CC1	NR3A LBD binder 12
COc1ccccc1N1CCN(C(=O)[C@@H]2CCCN2C2=NS(=O)(=O)c3ccccc32)CC1	none (no result: NR3A LBD binder, CHOP inh, XBP1 UPR activ, CHOP UPR activ)
C/C(=N\NC(=O)c1cc(-c2cccc([N+](=O)[O-])c2)n[nH]1)c1ccc(F)cc1	NR3A LBD binder 63
CCOC(=O)c1ccc(N2C(=O)CC(N3CCC(Nc4ccc(F)cc4)CC3)C2=O)cc1 (stereo not given)	CHOP inh 84.0
O=[N+]([O-])c1ccc(Nc2nc(N/N=C\c3ccc4c(c3)OCO4)nc(N3CCCCC3)n2)cc1	NR3A LBD binder 13
Cc1ccc(C(=O)c2oc3ccccc3c2NC(=O)c2cc(-c3cc(C)ccc3O)n[nH]2)cc1	NR3A LBD binder 22, CHOP inh 71, XBP1 UPR activ 60
CC1=C(C(=O)Nc2ccc(C)cn2)C(c2cnn(C)c2)C2=C(CCCC2=O)N1 (stereo not given)	none
Cc1ccc(OCC(=O)NNC(=O)c2ccc(NC(=O)C3CC3)cc2)c(C)c1	NR3A LBD binder 28.4 (no result: CHOP inh)
COc1ccc(-c2c(C)nn3c(-c4ccccc4)cc(C)nc23)cc1	NR3A LBD binder 15
Cc1cccc(CCNC(=O)c2cccc3c2C(=O)N(C2CCCCC2)C3)c1	none (no result: CHOP inh)
CCOC(=O)c1sc(Nc2nc3cc4c(cc3s2)OCO4)cc1C	NR3A LBD binder 29, CHOP inh 98
COc1ccc(C2=NC(=O)/C(=C\c3cc(OC)c(OC)c(OC)c3)O2)cc1	CHOP inh 89.0 (no result: XBP1 UPR activ, CHOP UPR activ)
Cc1cc(N=Nc2ccc(C)c(N=Nc3cc(C)c(N)cc3N)c2)c(N)cc1N	NR3A LBD binder 10
CS(=O)(=O)N(CC(=O)Nc1ccccc1C(=O)N1CCCC1)c1ccccc1Br	none (no result: CHOP inh)
CCOc1ccc(-n2c(C)c(C(=O)OC)c3cc(O)ccc32)cc1	CHOP inh 81
CC(C)NC(=S)NNC(=O)C12CC3CC(CC(C3)C1)C2	NR3A LBD binder 11
COc1ccc(CCCNC(=O)C2Cc3c(-c4ccc(NC(C)=O)cc4)ccnc3O2)cc1 (stereo not given)	none (no result: NR3A LBD binder, CHOP inh, XBP1 UPR activ, CHOP UPR activ)
CCN(c1ccccc1)c1ncnc2c1cnn2-c1ccccc1	CHOP inh 79.5
CCCOCC(O)CCc1n[nH]c(=S)n1-c1ccccc1 (stereo not given)	none
Cc1ccc(-n2[nH]c(C)c(C=Nc3ccc(Br)cn3)c2=O)cc1	CHOP inh 79.6
O=C(COC(=O)C12CC3CC(CC(C3)C1)C2)NNC(=O)c1ccccc1	none (no result: CHOP inh)
COC(=O)c1cc2ccc(OC)c(OC)c2c(=O)s1	none
O=C(N/N=C\c1cc(Br)cs1)C1COc2ccccc2O1 (stereo not given)	CHOP inh 80
Cc1ccc(S(=O)(=O)Nc2nc3ccccc3nc2N2CCOCC2)cc1	none (no result: CHOP inh)
O=C1C=CC(=O)N1Cc1ccccc1	none (no result: CHOP inh)
CCC1Oc2ccccc2N(CC(=O)NC2CCCCC2C)C1=O (stereo not given)	NR3A LBD binder 15 (no result: CHOP inh)
